STAT3 blocker = reduces IL-6 driven STAT3 reporter signal | inhibition, % at 5.5 µM | actives 0.89% (n = 190,000) | U3A cells, IL-6 STAT3-luciferase reporter, luminescence; host cell line lacks STAT1 | AID 862;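 active means inhibition above the mean inhibition across all screened compounds plus 3 SD, cut at about 44% in these data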;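 further: 0% = DMSO only wells and 100% = 100 µM nifuroxazide control wells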
TRAIL sens C8 = caspase-8 TRAIL sensitization | AID 624354 | actives 1% (n = 360,000) | NB7+C8 cells + TRAIL, ATPlite viability luminescence | inhibition (viability loss, TRAIL sensitization), % at 10 µM;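 active means compounds causing at least 50% loss of cell viability in the single-dose screen, relative to plate controls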
PPC-1+TRAIL kill = compounds killing PPC-1 cancer cells with TRAIL present (potentiator screen, no TRAIL-free arm) | actives 0.41% (n = 220,000) | PPC-1 cells + TRAIL, ATPLite viability luminescence | cell killing (% activity), % at 4 µM or 5 µM;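 active means cell killing above 50% in the first pass at 4 µM, then a duplicate retest at 5 µM averaging 50% or more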;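 further: plate controls were cells with TRAIL plus DMSO for no effect and medium-only wells lacking cells for full effect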
STAT3 act = increases IL-6 driven STAT3 reporter signal. U3A cells, IL-6 STAT3-luciferase reporter, luminescence; 100% = signal with IL-6 EC80 alone. activation (% of control), % at 5.6 µM. actives 0.91% (n = 190,000). AID 871;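 active means activation above the screen-wide mean of compound activation plus 3 SD, cut at about 130% in these data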;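 further: 0% = background luminescence of wells with medium and substrate only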
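Material: human STAT1-deficient U3A cells with stable STAT3-luciferase reporter / Probe or stimulus: IL-6 stimulus at 33 ng/mL final / Schedule: 1 h compound pre-exposure, 6 h IL-6 stimulation, 37 °C / Technique: luminescence / Read-out basis: percent of IL-6-only median luminescence / Control set: IL-6-only high control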
STAT1 inh-1 = STAT1 signaling inhibition; NIH 3T3 STAT1-luciferase reporter, IFN-gamma, luminescence; inhibition, % at 5.5 µM; actives 0.35% (n = 200,000);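 active means inhibition above a set limit, the mean inhibition across all tested compounds plus 3 SD, cut at about 34% in these data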;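 further: 0% = IFN-gamma with DMSO and 100% = IFN-gamma with 300 µM nifuroxazide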
STAT1 inh-2 = confirmation of STAT1 signaling inhibitors. NIH 3T3 STAT1-luciferase reporter, IFN-gamma, luminescence. AID 1263. actives 55% (n = 200). shares compounds with STAT1 inh-1. inhibition, % at 5.5 µM;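 active means triplicate mean inhibition exceeding the hit cutoff computed for the primary STAT1 screen, cut at about 35% in these data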;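 further: 0% = DMSO with IFN-gamma and 100% = 300 µM nifuroxazide with IFN-gamma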
NFkB inh STAT1ct = counter-screen for STAT1 inhibitors: NF-kappaB inhibition; inhibition, % at 5.7 µM; HEK293T NF-kB luciferase reporter, TNF-alpha induced, luminescence; actives 30% (n = 200); AID 1303; shares compounds with STAT1 inh-1;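 active means inhibition above the mean of solvent-only control wells plus 3 SD of those wells, cut at about 15% in these data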;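 further: 0% = DMSO with TNF-alpha and 100% = MG-132 control with TNF-alpha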
STAT3 inh STAT1c = counter-screen for STAT1 inhibitors: STAT3 inhibition; shares compounds with STAT1 inh-1; U3A cells, IL-6 STAT3 luciferase reporter, luminescence; cells lacking STAT1; inhibition, % at 5.7 µM; actives 20% (n = 200); AID 1310;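 active means inhibition above the mean of solvent-only control wells plus 3 SD, set per campaign, cut at about 25% in these data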;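 further: 0% = IL-6 plus DMSO and 100% = IL-6 plus nifuroxazide control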
* = called active by the depositor; . = not tested or not shown. The list is not random: actives were taken first. Their share in the collection is about 1.8%.

SMILES	STAT3 blocker	TRAIL sens C8	PPC-1+TRAIL kill	STAT3 act	STAT1 inh-1	STAT1 inh-2	NFkB inh STAT1ct	STAT3 inh STAT1c
Cc1ccc(CNC(=O)CCC(=O)Nc2nnc(C)s2)cc1	.	-5.9	.	.	.	.	.	.
CCOC(=O)C1CCN(CC(=O)Nc2c(C(=O)OC)[nH]c3ccc(Cl)cc23)CC1	40.4	27.4	13.0	69.8	36.8*	32.9	2.9	28.9*
COc1ccc(-c2cc(C(F)(F)F)nc(S(=O)(=O)CCCC(=O)Nc3cccnc3Cl)n2)cc1OC	4.1	21.7	-4.8	99.5	43.8*	37.6*	4.7	-8.2
COc1ccccc1CNC(=O)COc1ccccc1C(=O)c1cnn(-c2ccccc2)c1	.	12.1	.	.	.	.	.	.
O=C(NNC(=O)c1cccc(S(=O)(=O)N2CCc3ccccc32)c1)c1ccccc1	17.8	8.4	11.9	91.1	35.4*	36.2*	5.2	20.4
CCc1ccc(-c2cnc3nc[nH]c(=O)c3n2)cc1	.	-7.5	.	.	.	.	.	.
C[C@H](CO)N1C[C@H](C)[C@@H](CN(C)C(=O)Oc2ccccc2)OCc2cn(nn2)CCCC1=O	.	3.2	.	.	.	.	.	.
COc1cccc(CNc2ncnc3cc(Cl)ccc23)c1	13.3	22.7	11.6	90.0	40.6*	31.8	6.5	3.1
CCOC(=O)N1CCN(c2ncnc3c2[nH]c2ccc(OC)cc23)CC1	17.4	-24.0	17.5	91.1	53.2*	44.0*	20.8*	-23.9
Cc1ccc(/C=C2\SC(=S)N(CCCC(=O)Nc3ccccn3)C2=O)cc1	43.3	9.7	19.7	64.5	38.4*	40.1*	44.5*	46.0*
COCC(C)NC(=O)CCS(=O)(=O)c1nc(-c2ccc(OC)cc2)cc(C(F)(F)F)n1 (stereo not given)	7.5	-13.5	10.0	97.4	42.9*	50.9*	-1.1	9.3
CC1(C)Cc2c(ccc3ccccc23)C2=C(C(=O)N3CCCC3)C(=O)C(=O)N21	5.6	-8.7	13.9	96.4	41.1*	40.5*	4.8	0.5
COc1ccc(C(=O)Nn2c(SCC(=O)NCc3ccccc3)nc3ccccc3c2=O)cc1	42.4	19.6	21.9	67.3	6.3	.	.	.
Clc1ccc(N2O[C@H]3C=C[C@@H]2C3)nc1	.	11.2	.	.	.	.	.	.
O=C(c1ccco1)N1CCN(c2ncnc3c2[nH]c2ccccc23)CC1	-31.5	.	16.7	130.9	43.5*	46.9*	13.7	4.5
Cc1ccc(C(=O)NC(=S)Nc2ccc(-c3ccc(CO)o3)cc2)cc1	7.2	-4.2	0.4	94.6	63.8*	25.8	-7.8	-2.5
COC(=O)CCS(=O)(=O)c1nc(-c2ccccc2)cc(C(F)(F)F)n1	13.3	5.7	1.4	91.6	38.0*	42.5*	-14.4	4.2
Cn1c(=O)c2c(ncn2CC(=O)OCC(=O)c2ccc(OC(F)F)cc2OC(F)F)n(C)c1=O	.	11.5	.	.	.	.	.	.
Cc1sc(-c2ccncc2)nc1OC(=O)c1ccc(F)cc1F	4.5	-9.7	17.6	97.8	51.4*	26.9	9.5	6.6
Cc1cc(=O)n2nc(N3CCCC(C(=O)NCc4ccccc4)C3)sc2n1 (stereo not given)	.	-1.1	.	.	.	.	.	.
CCOC(=O)CCS(=O)(=O)c1nc(-c2ccccc2)cc(C(F)(F)F)n1	8.3	-7.3	-26.1	96.1	39.5*	45.1*	-0.3	0.0
CC(C)CN1C(=O)c2ccc(C(=O)Nc3ccccn3)cc2C1=O	5.0	-4.8	-1.8	100.3	-9.9	.	.	.
COCCNc1nc2cc(-c3ccc(F)cc3)sc2c(=O)n1C	.	-8.7	.	.	.	.	.	.
CC1=NC(=O)C(N=Nc2ccccc2C(=O)O)N1c1ccccc1 (stereo not given)	-0.4	4.6	0.1	103.3	64.9*	49.5*	15.8*	-8.5
Cc1cc(NC(=O)CCCS(=O)(=O)c2nc(-c3cccs3)cc(C(F)(F)F)n2)no1	15.5	-6.5	-34.1	89.8	47.2*	47.5*	-4.8	2.8
SMILES	STAT3 blocker	TRAIL sens C8	PPC-1+TRAIL kill	STAT3 act	STAT1 inh-1	STAT1 inh-2	NFkB inh STAT1ct	STAT3 inh STAT1c
CCCCC(=O)Nc1ccc(C(N)=O)cc1	2.4	-9.5	22.5	102.0	0.9	.	.	.
Clc1ccc(C[n+]2cc(-c3ccccc3)n3c2CCCCC3)c(Cl)c1	26.4	35.2	36.2	78.8	39.7*	27.9	-9.0	25.6*
CS(=O)(=O)c1nc(-c2ccc(F)cc2)cc(C(F)(F)F)n1	20.2	-9.3	-3.8	89.0	44.5*	38.6*	-12.1	-13.9
Cc1cccc(N=C2NN=C(c3c(C)[nH]c4ccccc34)CS2)c1	-1.8	-6.2	14.9	99.4	8.5	.	.	.
COc1cc(/C=C/C(=O)OCC(=O)NC(=O)NC(C)C)cc(S(=O)(=O)N2CCc3ccccc32)c1OC	12.7	-8.3	8.3	91.5	58.8*	45.7*	17.8*	-3.7
CCOCCn1c(CN2CCN(C(c3ccccc3)c3ccccc3)CC2)nc2c1c(=O)n(C)c(=O)n2C	.	2.4	.	.	.	.	.	.
O=C(c1ccco1)N1CCN(c2ncnc3c2[nH]c2ccc(Br)cc23)CC1	18.1	6.5	16.1	86.4	37.0*	37.2*	4.4	-0.4
CCOC(=O)N1CCN(C(=O)c2ccc3c(=O)n(-c4ccccc4F)c(=S)[nH]c3c2)CC1	16.6	2.0	9.6	89.2	39.6*	12.7	-11.6	-0.1
Cc1ccc(S(=O)(=O)N2CCOCC2)cc1NC(=O)CN1CCC(Cc2ccccc2)CC1	8.4	22.8	23.1	97.9	10.5	.	.	.
O=C(CN1C(=O)NC2(CCCC2)C1=O)c1ccc(Cl)s1	.	-4.4	.	.	.	.	.	.
Cc1cc(C)c(C2=CC(=O)C[C@H](c3ccc4c(c3)OCO4)C2)c(C)c1	.	16.4	.	.	.	.	.	.
C=CCNC(=O)c1ccc([N+](=O)[O-])c(Cl)c1	4.5	9.5	3.6	100.3	0.4	.	.	.
COC(=O)c1cccc(C23CC4(C2)[C@H](CN(Cc2cccnc2)[C@@H]4c2ccccc2)C3c2ccc(C(F)(F)F)cc2)c1 (stereo not given in full)	.	.	13.5	.	.	.	.	.
Cc1ccc(OCC(=O)Nc2ccc(N3CCN(C(=O)c4ccco4)CC3)cc2)cc1C	14.9	20.8	16.3	89.3	6.8	.	.	.
COCCNC(=O)C[C@@H]1C[C@H]2c3cc(NC(=O)Nc4ccc(F)cc4)ccc3O[C@H]2[C@H](CO)O1	.	1.7	.	.	.	.	.	.
CCOC(=O)CS(=O)(=O)c1nc(-c2ccc(F)cc2)cc(C(F)(F)F)n1	8.8	-3.0	8.9	97.9	34.4*	46.0*	21.6*	13.4
CCOC(=O)N1CCN(C(=O)c2ccc(-n3c(=S)[nH]c4ccccc4c3=O)cc2)CC1	20.2	-9.4	-4.2	86.1	60.3*	47.9*	8.0	9.2
O=[N+]([O-])c1c(Nc2ccccc2O)ccc2nonc12	31.2	-2.5	.	80.5	6.5	.	.	.
CCCn1nc(C(=O)OCC(=O)c2c(N)n(C)c(=O)n(C)c2=O)c2ccccc2c1=O	14.4	19.0	-8.2	92.3	48.6*	30.6	3.8	-2.2

High-throughput results from PubChem.
